Source: ChEMBL document CHEMBL5244266, “Nitrogen-containing naringenin derivatives for reversing multidrug resistance in cancer” (Bioorg Med Chem, 2020)

Experiments:
L5178Y [1] = assay: Cytotoxicity against multi-drug resistant mouse L5178Y cells transfected with ABCB1 gene assessed as inhibition of cell growth incubated for 24 hrs by MTT assay; type: functional, cell-based
How it was run: (§1)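 L5178Y parental and human ABCB1 retrovirus-transfected lines were grown in McCoy's 5A with 10% heat-inactivated horse serum, and the MDR line was kept under colchicine 60 ng/mL. Cells were seeded at 1×10^4/well and given 2-fold dilutions from 100 μM maximum, in duplicate, for 24 h. MTT was added for 4 h, then SDS/HCl overnight at 37 °C, with OD read at 550 nm (ref 630 nm). Growth inhibition was computed against cell and medium controls, and IC50 came from curve fitting (mean ± SD).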

L5178Y [2] = assay: Synergistic cytotoxicity against multi-drug resistant mouse L5178Y cells transfected with ABCB1 gene assessed as combination index measured after 48 hrs in the presence of doxorubicin by MTT assay; type: functional
How it was run: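 This was a fixed-ratio checkerboard in L5178Y-MDR cells, with doxorubicin diluted from 14.7 to 0.1 μM against serial dilutions of the modulator. Cells were seeded at 2×10^5/mL, incubated 48 h, and read by MTT. Each curve was fitted linearly to the Chou–Talalay median-effect equation, keeping only fits with r > 0.90. CI at 50% inhibition is given as the mean ± SD of three CI values from different drug ratios.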

L5178Y [3] = assay: Cytotoxicity against parental mouse L5178Y cells assessed as inhibition of cell growth incubated for 24 hrs by MTT assay; type: functional, cell-based; how it was run: as §1
L5178Y [4] = assay: Modulation of P-glycoprotein mediated Rhodamine-123 efflux in multi-drug resistant mouse L5178Y cells tranfected with ABCB1 gene assessed as fluorescence activity ratio at 2 uM preincubated for 10 mins followed by rhodamine-123 addition and measured after 20 mins by flow cytometric analysis (reference value: 1.01); type: cell-based; details: filed as modulator, time 30.0 min
How it was run: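 Cells were held in serum-free McCoy's 5A with compound at 2.0 or 20 μM, verapamil 20 μM as positive control and DMSO 2% as solvent control, for 10 min at room temperature. R123 was then added (5.2 μM final) for 20 min at 37 °C, followed by two washes into PBS and flow cytometry (FL-1 mean fluorescence). FAR = (MDR treated/untreated FL-1) divided by (PAR treated/untreated FL-1).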

| SMILES | IC50 (L5178Y [1]) [µM] | CI (L5178Y [2]) | IC50 (L5178Y [3]) [µM] | Ratio (L5178Y [4]) |
| --- | --- | --- | --- | --- |
| COc1ccc([C@@H]2C/C(=N\NC(=O)OCc3ccccc3)c3c(O)cc(OC)cc3O2)cc1 | 7.2 | 0.445 | > 100 | 0.94 |
| COc1ccc([C@@H]2CC(=O)c3c(O)cc(OC)cc3O2)cc1 | ≥ 11.3 |  | ≥ 11.3 | 1.03 |
| Cn1cccc1/C=N/N=C1\C[C@@H](c2ccc(O)cc2)Oc2cc(O)cc(O)c21 | ≥ 11.3 |  | ≥ 11.3 | 0.64 |
| COc1ccc([C@@H]2C/C(=N\NC(=O)c3ccc(N)cc3)c3c(O)cc(OC)cc3O2)cc1 | 1.3 |  | 3.9 | 1.32 |
| COc1cc(O)c2c(c1)O[C@H](c1ccc(OCC(O)CN3CCCCC3)cc1)CC2=O (stereo partly specified) | 17.4 |  | 9.3 | 3.08 |
| COc1ccc([C@@H]2C/C(=N\NC(=O)Cc3c[nH]c4ccccc34)c3c(O)cc(OC)cc3O2)cc1 | 7.5 |  | 8.6 | 2.47 |
| Oc1ccc([C@@H]2C/C(=N\Nc3cnccn3)c3c(O)cc(O)cc3O2)cc1 | ≥ 11.3 |  | ≥ 11.3 | 1.65 |
| COC(=O)C1CCN(CC(O)COc2ccc([C@@H]3CC(=O)c4c(O)cc(OC)cc4O3)cc2)CC1 (stereo partly specified) | ≥ 11.3 |  | ≥ 11.3 | 8.01 |
| COc1cc(O)c2c(c1)O[C@H](c1ccc(O)cc1)C/C2=N\Nc1ccccc1 | ≥ 11.3 |  | ≥ 11.3 | 1.16 |
| COc1cc(O)c2c(c1)O[C@H](c1ccc(O)cc1)C/C2=N\NC(=O)c1ccc(C(F)(F)F)cc1 | ≥ 11.3 |  | ≥ 11.3 | 0.83 |
| COc1cc(O)c2c(c1)O[C@H](c1ccc(O)cc1)C/C2=N\NC(=O)c1cccs1 | 12 |  | 9.4 | 1.39 |
| COc1cccc(/C=N/N=C2\C[C@@H](c3ccc(O)cc3)Oc3cc(OC)cc(O)c32)c1 | ≥ 11.3 |  | ≥ 11.3 | 0.78 |
| O=C1C[C@@H](c2ccc(O)cc2)Oc2cc(O)cc(O)c21 [NARINGENIN] | ≥ 11.3 |  | ≥ 11.3 | 0.72 |
| O=C(N/N=C1\C[C@@H](c2ccc(O)cc2)Oc2cc(O)cc(O)c21)OCc1ccccc1 | ≥ 11.3 |  | ≥ 11.3 | 0.76 |
| COc1cc(O)c2c(c1)O[C@H](c1ccc(O)cc1)CC2=O [SAKURANETIN] | ≥ 11.3 |  | ≥ 11.3 | 1.06 |
| COc1ccc([C@@H]2C/C(=N\NC(=O)c3ccco3)c3c(O)cc(OC)cc3O2)cc1 | 3.4 |  | 2.7 | 2.24 |
| Oc1ccc([C@@H]2C/C(=N\Nc3ccccc3)c3c(O)cc(O)cc3O2)cc1 | ≥ 11.3 |  | ≥ 11.3 | 1.16 |
| Oc1ccc([C@@H]2C/C(=N\Nc3ccc(Br)cn3)c3c(O)cc(O)cc3O2)cc1 | ≥ 11.3 |  | ≥ 11.3 | 1.08 |
| COc1ccc([C@@H]2C/C(=N\Nc3ccccc3)c3c(O)cc(OC)cc3O2)cc1 | ≥ 11.3 |  | ≥ 11.3 | 1.8 |
| N/N=C1\C[C@@H](c2ccc(O)cc2)Oc2cc(O)cc(O)c21 | ≥ 11.3 |  | ≥ 11.3 | 0.72 |
